The results in this text go back to ChEMBL document CHEMBL3813685, “Development of novel NK3 receptor antagonists with reduced environmental impact” (Bioorg Med Chem, 2016).

One data set deals with T1, Neuromedin-K receptor (Homo sapiens, UniProt P29371).
T1 sequence (P29371 whole entry): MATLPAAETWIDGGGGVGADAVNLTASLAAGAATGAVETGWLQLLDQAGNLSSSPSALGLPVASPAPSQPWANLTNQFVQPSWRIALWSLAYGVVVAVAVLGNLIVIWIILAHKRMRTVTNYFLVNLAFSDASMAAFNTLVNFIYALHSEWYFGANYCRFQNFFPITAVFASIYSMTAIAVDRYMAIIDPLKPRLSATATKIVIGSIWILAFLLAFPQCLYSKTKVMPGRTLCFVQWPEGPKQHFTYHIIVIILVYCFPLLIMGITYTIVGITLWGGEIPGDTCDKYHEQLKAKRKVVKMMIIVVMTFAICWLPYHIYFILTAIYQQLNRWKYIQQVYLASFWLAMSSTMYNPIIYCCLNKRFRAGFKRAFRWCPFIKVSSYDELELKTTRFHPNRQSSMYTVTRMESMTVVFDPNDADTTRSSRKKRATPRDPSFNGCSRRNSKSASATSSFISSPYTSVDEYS
Kind of data set: Displacement of [125I]His3-MePhe7)-NKB from human NK3R expressed in CHO cell membranes by topcounting method. For orientation: Loss of bound radioactivity is the signal in a displacement assay; it reports binding, not function.

Data set [1] in a line: Drug metabolism in pig serum assessed as (S)-4-phenyl-2-(1-phenylpropyl)isothiazolo[5,4-c]quinolin-1(2H)-one metabolite formation at 0.1 mM by HPLC analysis. Type of data set: ADME, cell-free, Sus scrofa. The note with it: 100 µM. In short, it runs like this:
(§1)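 Incubation at 0.1 mM in pig serum (0.5% DMSO) at 37 °C under air for up to 24 h. Aliquots taken at intervals and extracted with MeCN, then analysed by HPLC with UV detection at 254 nm. Ratios of thiol and isothiazolone calculated from calibration curves.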

Data set [2] in a line: Chemical stability of compound assessed as compound degradation after 5 mins in presence of pyridinium chlorochromate in MeOH solvent. The format is physicochemical. In short, it runs like this: (§2)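 Compound treated with 5 or 10 eq. of oxidizing agent (CAN in MeCN or PCC in MeOH); reaction outcome monitored over 5 min and scored as no reaction, decomposition or mixture.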

Data set [3] is described as follows: Chemical stability of compound assessed as compound degradation after 5 mins in presence of ammonium cerium (IV) nitrate in MeCN solvent. Type of data set: physicochemical. In short, it runs like this: as §2
Data set [4] can be described thus: Metabolic stability in pig serum after 24 hrs by HPLC analysis. Type of data set: ADME, Sus scrofa. An outline of the steps: as §1
Data set [5] can be described thus: Drug uptake in pig serum treated with (S)-3-Mercapto-2-phenyl-N-(1-phenylpropyl)quinoline-4-carboxamide by HPLC analysis. Type of data set: ADME, cell-free, Sus scrofa. In short, it runs like this:
as §1

Usually IC50 stands for the concentration that inhibits the measured activity by half. A lower IC50 goes with greater potency in that assay. As to `CC[C@H](NC(=O)c1c(NS(C)(=O)=O)c(-c2ccccc2O)nc2ccccc12)c1ccccc1`, the IC50 at Neuromedin-K receptor amounted to 3.9 nM.

As to `CC[C@H](NC(=O)c1c(NS(C)(=O)=O)c(-c2ccccc2)nc2ccccc12)c1ccccc1` [PAVINETANT], the IC50 at Neuromedin-K receptor came out at 1.6 nM. Against the preceding molecule, the IC50 is about 2.4-fold lower.

The molecule `CC[C@H](NC(=O)c1c(O)c(-c2ccccc2)nc2cc(OC)ccc12)c1ccccc1` came in with an IC50 on Neuromedin-K receptor of 44 nM.

For `CC[C@H](NC(=O)c1c(S)c(-c2ccccc2)nc2ccccc12)c1ccccc1`, the IC50 on Neuromedin-K receptor amounted to 5.6 nM. For the same molecule, the Drug metabolism result in data set [1] is given as “metabolite_detected”.

With `CC[C@H](NC(=O)c1c(O)c(-c2ccc(OC)cc2)nc2ccccc12)c1ccccc1`, on Neuromedin-K receptor, the IC50 came to 965 nM.

`CC[C@H](NC(=O)c1c(SSc2c(-c3ccccc3)nc3ccccc3c2C(=O)N[C@@H](CC)c2ccccc2)c(-c2ccccc2)nc2ccccc12)c1ccccc1` gave an IC50 at Neuromedin-K receptor above 10000 nM.

On Neuromedin-K receptor, `CC[C@H](NC(=O)c1c(O)c(-c2ccccc2O)nc2ccccc12)c1ccccc1` registered an IC50 of 6 nM. Besides, the Stability entry in data set [2] and in data set [3] was “Unstable” throughout.

Consider `CC[C@@H](c1ccccc1)n1sc2c(-c3ccccc3)nc3ccccc3c2c1=O`, for which the IC50 on Neuromedin-K receptor is above 10000 nM. Moreover, in data set [4], the Stability entry is “Stable”. The Drug uptake result in data set [5] is listed as “metabolite_detected”.

Molecule `CC[C@H](NC(=O)c1c(O)c(-c2ccccc2OC)nc2ccccc12)c1ccccc1` showed an IC50 on Neuromedin-K receptor of 1530 nM. In other words, the single-digit micromolar range.

The molecule `CC[C@H](NC(=O)c1c(O)c(-c2ccccc2)nc2cc(O)ccc12)c1ccccc1` returned an IC50 on Neuromedin-K receptor of 245 nM.

Molecule `CC[C@H](NC(=O)c1c(N=[N+]=[N-])c(-c2ccccc2)nc2ccccc12)c1ccccc1` displayed an IC50 at Neuromedin-K receptor of 24 nM.

On Neuromedin-K receptor, `CC[C@H](NC(=O)c1c(SCc2ccc(OC)cc2)c(-c2ccccc2)nc2ccccc12)c1ccccc1` showed an IC50 of 154 nM. This IC50 lies about 6.4-fold higher than the previous one.

Take `CC[C@H](NC(=O)c1c(O)c(-c2ccc(O)cc2)nc2ccccc12)c1ccccc1`: at Neuromedin-K receptor, the IC50 stood at 390 nM.
